Data reported in ChEMBL document CHEMBL1136016, “Synthesis, biological activity, and molecular modeling investigation of new pyrazolo[4,3-e]-1,2,4-triazolo[1,5-c]pyrimidine derivatives as human A(3) adenosine receptor antagonists” (J Med Chem, 2002).

Legend:
Adenosine receptor A2b [1] = biological target: T1, Adenosine receptor A2b (Homo sapiens, UniProt P29275); assay: Displacement of [3H]DPCPX from human Adenosine A2B receptor expressed in HEK293 cells; range 57-105; format: cell-based
T1 sequence (P29275 whole entry): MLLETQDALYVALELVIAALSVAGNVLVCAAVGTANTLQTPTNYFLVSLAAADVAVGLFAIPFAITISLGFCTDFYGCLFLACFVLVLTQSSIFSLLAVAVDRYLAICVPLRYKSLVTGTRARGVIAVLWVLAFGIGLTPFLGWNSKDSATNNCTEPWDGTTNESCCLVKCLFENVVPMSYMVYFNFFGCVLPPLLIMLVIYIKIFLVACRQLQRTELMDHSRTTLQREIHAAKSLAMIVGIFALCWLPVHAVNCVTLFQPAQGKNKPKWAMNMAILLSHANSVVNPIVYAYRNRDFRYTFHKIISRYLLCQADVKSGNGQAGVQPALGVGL
Method in brief: (§1)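 Membranes from HEK-293 cells with human recombinant A2B receptor. Incubation 60 min at 25 °C in 50 mM Tris HCl, 10 mM MgCl2, 1 mM EDTA, 0.1 mM benzamidine, pH 7.4, with 2 IU/mL adenosine deaminase and 40 nM [3H]DPCPX. At least six to eight test concentrations. Nonspecific binding defined with NECA. n = 3-6.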

[2] = biological target: Adenosine receptors; A1 & A3 (Homo sapiens) (UniProt P30542+P0DMS8); assay: Selectivity ratio (hA1/hA3); format: protein assay
Adenosine receptor A2a [3] = biological target: T2, Adenosine receptor A2a (Homo sapiens, UniProt P29274); assay: Displacement of [3H]SCH-58261 from human Adenosine A2A receptor expressed in HEK293 cells; range 332-426; format: cell-based
T2 sequence (P29274 whole entry): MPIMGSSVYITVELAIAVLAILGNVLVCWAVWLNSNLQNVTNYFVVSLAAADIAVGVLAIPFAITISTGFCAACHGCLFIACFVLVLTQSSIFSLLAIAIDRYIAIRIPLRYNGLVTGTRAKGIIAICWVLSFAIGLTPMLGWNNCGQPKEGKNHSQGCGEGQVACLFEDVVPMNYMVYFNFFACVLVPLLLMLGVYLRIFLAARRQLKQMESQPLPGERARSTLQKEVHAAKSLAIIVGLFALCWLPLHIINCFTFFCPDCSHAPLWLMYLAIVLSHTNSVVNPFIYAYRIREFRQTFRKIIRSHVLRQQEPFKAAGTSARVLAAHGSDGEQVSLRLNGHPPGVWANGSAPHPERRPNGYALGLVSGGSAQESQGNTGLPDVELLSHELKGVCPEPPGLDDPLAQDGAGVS

[4] = biological target: Adenosine receptors; A2b & A3 (Homo sapiens) (UniProt P29275+P0DMS8); assay: Selectivity ratio (h2B/hA3); format: protein assay
Adenosine receptor A1 [5] = biological target: T3, Adenosine receptor A1 (Homo sapiens, UniProt P30542); assay: Displacement of [3H]DPCPX from human Adenosine A1 receptor expressed in CHO cells; range 314-536; format: cell-based
T3 sequence (P30542 whole entry): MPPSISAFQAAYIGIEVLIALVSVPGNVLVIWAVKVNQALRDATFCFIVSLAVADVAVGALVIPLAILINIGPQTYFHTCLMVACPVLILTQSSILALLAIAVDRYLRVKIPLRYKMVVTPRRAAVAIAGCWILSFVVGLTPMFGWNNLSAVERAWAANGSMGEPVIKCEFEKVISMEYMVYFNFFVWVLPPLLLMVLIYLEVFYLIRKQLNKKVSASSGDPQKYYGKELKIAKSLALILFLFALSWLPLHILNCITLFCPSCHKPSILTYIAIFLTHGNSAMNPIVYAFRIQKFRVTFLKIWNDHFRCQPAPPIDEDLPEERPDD

Adenosine receptor A3 [6] = biological target: T4, Adenosine receptor A3 (Homo sapiens, UniProt P0DMS8); assay: biochemical
T4 sequence (P0DMS8 whole entry): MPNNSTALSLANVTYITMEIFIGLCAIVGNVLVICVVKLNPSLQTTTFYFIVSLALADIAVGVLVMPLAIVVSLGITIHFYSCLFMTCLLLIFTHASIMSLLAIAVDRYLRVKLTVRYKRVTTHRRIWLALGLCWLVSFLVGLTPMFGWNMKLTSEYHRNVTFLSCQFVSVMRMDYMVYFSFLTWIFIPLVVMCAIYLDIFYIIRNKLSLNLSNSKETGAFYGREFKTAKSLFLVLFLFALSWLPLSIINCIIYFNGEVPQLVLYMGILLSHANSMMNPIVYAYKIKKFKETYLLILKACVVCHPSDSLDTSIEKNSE

Adenosine receptor A3 [7] = biological target: T4, Adenosine receptor A3; assay: Displacement of [3H]MRE3008-F20 from human Adenosine A3 receptor expressed in HEK cells; range 0.29-0.47; format: cell-based, HEK293
Adenosine receptor A1 [8] = biological target: T3, Adenosine receptor A1; assay: Displacement of [3H]DPCPX from human Adenosine A1 receptor expressed in CHO cells; range 389-640; format: cell-based
Method in brief: (§2)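 Human recombinant A1 receptor in CHO cell membranes, resuspended in 50 mM Tris HCl pH 7.4. Displacement run 120 min at 25 °C with 1 nM [3H]DPCPX, 50 µg protein per assay, and at least six to eight test concentrations. Nonspecific binding defined with CHA. Bound and free separated on glass-fiber filters; filter radioactivity counted. n = 3-6.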

Adenosine receptor A2b [9] = biological target: T1, Adenosine receptor A2b; assay: Displacement of [3H]DPCPX from human Adenosine A2B receptor expressed in HEK293 cells; range 261-336; format: cell-based; method in brief: as §1
Adenosine receptor A2a [10] = biological target: T2, Adenosine receptor A2a; assay: Displacement of [3H]SCH-58261 from human Adenosine A2A receptor expressed in HEK293 cells; range 30-54; format: cell-based
Adenosine receptor A2a [11] = biological target: T2, Adenosine receptor A2a; assay: Displacement of [3H]SCH-58261 from human Adenosine A2A receptor expressed in HEK293 cells; range 312-515; format: cell-based
Adenosine receptor A1 [12] = biological target: T3, Adenosine receptor A1; assay: Displacement of [3H]DPCPX from human Adenosine A1 receptor expressed in CHO cells; range 525-691; format: cell-based
Adenosine receptor A3 [13] = biological target: T4, Adenosine receptor A3; assay: biochemical; remark: listed apart in the source
Adenosine receptor A2b [14] = biological target: T1, Adenosine receptor A2b; assay: Displacement of [3H]DPCPX from human Adenosine A2B receptor expressed in HEK293 cells; range 89-116; format: cell-based; method in brief: as §1
Adenosine receptor A3 [15] = biological target: T4, Adenosine receptor A3; assay: Displacement of specific [3H]MRE3008-F20 binding at human Adenosine A3 receptor expressed in HEK cells; value ranges from 39-55; format: cell-based, HEK293
Adenosine receptor A1 [16] = biological target: T3, Adenosine receptor A1; assay: Displacement of [3H]DPCPX from human Adenosine A1 receptor expressed in CHO cells; format: cell-based; method in brief: as §2
Adenosine receptor A2b [17] = biological target: T1, Adenosine receptor A2b; assay: Displacement of [3H]DPCPX binding at human Adenosine A2B receptor expressed in HEK293 cells; format: cell-based; method in brief: as §1
Adenosine receptor A2a [18] = biological target: T2, Adenosine receptor A2a; assay: Displacement of [3H]SCH-58261 from human Adenosine A2A receptor expressed in HEK293 cells; range 300-414; format: cell-based
Adenosine receptor A2b [19] = biological target: T1, Adenosine receptor A2b; assay: Displacement of [3H]DPCPX from human Adenosine A2B receptor expressed in HEK293 cells; range 67-141; format: cell-based
Method in brief: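 Competition binding on membranes of HEK-293 cells carrying recombinant human A2B receptor. Incubation 60 min at 25 °C in 50 mM Tris HCl pH 7.4 with 10 mM MgCl2, 1 mM EDTA, 0.1 mM benzamidine and 2 IU/mL adenosine deaminase. Radioligand 40 nM [3H]DPCPX, at least six to eight test concentrations. NECA defined nonspecific binding. Bound ligand separated on glass-fibre filters and counted; n = 3-6.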

Adenosine receptor A1 [20] = biological target: T3, Adenosine receptor A1; assay: Displacement of [3H]DPCPX from human Adenosine A1 receptor expressed in CHO cells; range […]; format: cell-based
Method in brief: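 Competition binding on membranes of CHO cells stably expressing human A1 receptor, resuspended in 50 mM Tris HCl pH 7.4. Incubation 120 min at 25 °C with 1 nM [3H]DPCPX, 50 µg protein per assay and at least six to eight test concentrations. CHA defined nonspecific binding. Bound ligand separated on glass-fibre filters and counted; n = 3-6.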

Adenosine receptor A2a [21] = biological target: T2, Adenosine receptor A2a; assay: Displacement of [3H]SCH-58,261 from human Adenosine A2A receptor expressed in HEK293 cells; range 122-187; format: cell-based
Adenosine receptor A3 [22] = biological target: T4, Adenosine receptor A3; assay: Displacement of [3H]MRE3008-F20 from human Adenosine A3 receptor expressed in HEK cells; range 0.23-0.40; format: cell-based, HEK293

Q: How did the Ki (Adenosine receptor A2b [1]) turn out when CCCCn1cc2c(nc(NC(=O)Nc3ccc4c(c3)OCO4)n3nc(-c4ccco4)nc23)n1 was run?
A: 78 nM

Q: And the Ratio [2]?
A: 820

Q: And the Ki (Adenosine receptor A2a [3])?
A: 376 nM

Q: And the Ratio [4]?
A: 156

Q: And the Ki (Adenosine receptor A1 [5])?
A: 410 nM

Q: And the Ki (Adenosine receptor A3 [6])?
A: 0.5 nM

Q: CCn1cc2c(nc(NC(=O)Nc3ccc(Br)cc3)n3nc(-c4ccco4)nc23)n1 was tested. Which Ratio [2] did it give?
A: 1350

Q: And the Ki (Adenosine receptor A3 [7])?
A: 0.37 nM

Q: What about the Ratio [4] of the same compound?
A: 800

Q: What about the Ki (Adenosine receptor A1 [8]) of the same compound?
A: 500 nM

Q: And the Ki (Adenosine receptor A2b [9])?
A: 296 nM

Q: And the Ki (Adenosine receptor A2a [10])?
A: 40 nM

Q: Which results are given for CCCCn1cc2c(nc(NC(=O)Cc3ccccc3)n3nc(-c4ccco4)nc23)n1?
A: Ki (Adenosine receptor A2a [11]): 400 nM; Ratio [2]: 542; Ki (Adenosine receptor A1 [12]): 602 nM; Ratio [4]: 91; Ki (Adenosine receptor A3 [13]): 1.11 nM; Ki (Adenosine receptor A2b [14]): 101 nM

Q: What does the source list for CCCCn1cc2c(nc(NC(=O)Nc3ccc(S(=O)(=O)O)cc3)n3nc(-c4ccco4)nc23)n1?
A: Ki (Adenosine receptor A3 [15]): 47 nM; Ratio [2]: > 213; Ki (Adenosine receptor A1 [16]): > 10000 nM; Ratio [4]: > 213; Ki (Adenosine receptor A2b [17]): > 10000 nM; Ki (Adenosine receptor A2a [18]): 352 nM

Q: For CCn1cc2c(nc(NC(=O)Nc3ccccc3Cl)n3nc(-c4ccco4)nc23)n1, which Ratio [2] is on record?
A: 1160

Q: What about the Ki (Adenosine receptor A2b [19]) of the same compound?
A: 97 nM

Q: What about the Ki (Adenosine receptor A1 [20]) of the same compound?
A: 348 nM

Q: And the Ratio [4]?
A: 323

Q: And the Ki (Adenosine receptor A2a [21])?
A: 150 nM

Q: What about the Ki (Adenosine receptor A3 [22]) of the same compound?
A: 0.3 nM
